Assay results from ChEMBL document CHEMBL4118021, “Studies of TAK1-centered polypharmacology with novel covalent TAK1 inhibitors” (Bioorg Med Chem, 2017).
The source made the active and inactive calls. No cut-off for these calls is given here.

Experiments:
[1] = biological target: Serine/threonine-protein kinase 36 (Homo sapiens) (UniProt Q9NRP7); assay: Inhibition of human STK36 (1 to 271 residues) expressed in bacterial expression system assessed as enzyme activity at 1 uM by KINOMEScan assay relative to control; parameters: scale not given: the % may be the effect or the level left
In short: (§1)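 In vitro ATP-site competition binding assay across a panel of 456 kinases, with compound tested at 1 and 10 μM.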

[2] = biological target: Mitogen-activated protein kinase kinase kinase 20 (Homo sapiens) (UniProt Q9NYL2); assay: Inhibition of human ZAK (1 to 331 residues) expressed in bacterial expression system assessed as enzyme activity at 10 uM by KINOMEScan assay relative to control; parameters: scale not given: the % may be the effect or the level left; in short: as §1
[3] = biological target: Serine/threonine-protein kinase Nek1 (Homo sapiens) (UniProt Q96PY6); assay: Inhibition of NEK1 in human SKCO1 cells at 1 uM after 4 hrs using biotin labeled DIKSQNIFLTK probe by mass-spectrometric analysis relative to control; format: cell-based
[4] = biological target: Tyrosine-protein kinase JAK1 (Homo sapiens) (UniProt P23458); assay: Inhibition of JAK1 domain2 in human SKCO1 cells at 1 uM after 4 hrs using biotin labeled IGDFGLTKAIETDKEYYTVK probe by mass-spectrometric analysis relative to control; format: cell-based
[5] = biological target: StAR-related lipid transfer protein 7, mitochondrial (Homo sapiens) (UniProt Q9NQZ5); assay: Binding affinity to STARD7 in human NCI-H23 cells at 1 uM by mass spectrometry based pull down assay; format: cell-based
[6] = biological target: Poly(rC)-binding protein 1 (Homo sapiens) (UniProt Q15365); assay: Binding affinity to PCBP1 in human NCI-H23 cells at 1 uM by mass spectrometry based pull down assay; format: cell-based
[7] = biological target: Elongation factor 1-gamma (Homo sapiens) (UniProt P26641); assay: Binding affinity to EEF1G in human NCI-H358 cells at 1 uM by mass spectrometry based pull down assay; format: cell-based
[8] = biological target: Pyrroline-5-carboxylate reductase 2 (Homo sapiens) (UniProt Q96C36); assay: Binding affinity to PYCR2 in human NCI-H23 cells at 1 uM by mass spectrometry based pull down assay; format: cell-based
[9] = biological target: Serine hydroxymethyltransferase, mitochondrial (Homo sapiens) (UniProt P34897); assay: Binding affinity to SHMT2 in human NCI-H358 cells at 1 uM by mass spectrometry based pull down assay; format: cell-based
[10] = biological target: Aldehyde dehydrogenase family 3 member A2 (Homo sapiens) (UniProt P51648); assay: Binding affinity to ALDH3A2 in human NCI-H358 cells at 1 uM by mass spectrometry based pull down assay; format: cell-based
[11] = biological target: Protein CIP2A (Homo sapiens) (UniProt Q8TCG1); assay: Binding affinity to KIAA1524 in human NCI-H23 cells at 1 uM by mass spectrometry based pull down assay; format: cell-based
[12] = biological target: Spermidine synthase (Homo sapiens) (UniProt P19623); assay: Binding affinity to SRM in human NCI-H23 cells at 1 uM by mass spectrometry based pull down assay; format: cell-based
[13] = biological target: Serine/threonine-protein kinase Chk2 (Homo sapiens) (UniProt O96017); assay: Binding affinity to CHEK2 in human NCI-H23 cells at 1 uM by mass spectrometry based pull down assay; format: cell-based
[14] = biological target: Importin-5 (Homo sapiens) (UniProt O00410); assay: Binding affinity to IPO5 in human NCI-H23 cells at 1 uM by mass spectrometry based pull down assay; format: cell-based
[15] = biological target: 80S Ribosome (Homo sapiens) (UniProt P08865+P42677+P62753+P15880+P23396+P61247+P62701+P22090+P46782+P62081+P62241+P46781+P46783+P62280+P25398+P62277+P62263+P62841+P62244+P62249+P08708+P62269+P39019+P60866+P63220+P62266+P62847+P62851+P62854+P62979+P62857+P62273+P62861+P39023+P36578+P46777+Q02878+P18124+P62424+P62917+P32969+P27635+P62906+P62913+P30050+P26373+P40429+P50914+P61313+P18621+Q07020+Q02543+P84098+P46778+P35268+P62829+P62750+P83731+P61254+P61353+P46776+P46779+P47914+P62888+P62899+P62910+P49207+P42766+P18077+Q9Y3U8+P83881+P61927+P61513+P63173+P62891+P62945+P05388+P05386); assay: Binding affinity to RPL27 in human NCI-H23 cells at 1 uM by mass spectrometry based pull down assay; format: cell-based
[16] = biological target: Translation initiation factor eIF2B subunit gamma (Homo sapiens) (UniProt Q9NR50); assay: Binding affinity to EIF2B3 in human NCI-H23 cells at 1 uM by mass spectrometry based pull down assay; format: cell-based
[17] = biological target: HCLS1-associated protein X-1 (Homo sapiens) (UniProt O00165); assay: Binding affinity to HAX1 in human NCI-H358 cells at 1 uM by mass spectrometry based pull down assay; format: cell-based
[18] = biological target: Tubulin alpha-4A chain (Homo sapiens) (UniProt P68366); assay: Binding affinity to TUBA4A in human NCI-H23 cells at 1 uM by mass spectrometry based pull down assay; format: cell-based
[19] = biological target: Pyrroline-5-carboxylate reductase 2 (Homo sapiens) (UniProt Q96C36); assay: Binding affinity to PYCR2 in human NCI-H358 cells at 1 uM by mass spectrometry based pull down assay; format: cell-based
[20] = biological target: DnaJ homolog subfamily A member 1 (Homo sapiens) (UniProt P31689); assay: Binding affinity to DNAJA1 in human NCI-H358 cells at 1 uM by mass spectrometry based pull down assay; format: cell-based
[21] = biological target: T1, Serine/threonine-protein kinase 4 (Homo sapiens) (UniProt Q13043); assay: Binding affinity to STK4 in human NCI-H23 cells at 1 uM by mass spectrometry based pull down assay; format: cell-based
T1 sequence (whole entry): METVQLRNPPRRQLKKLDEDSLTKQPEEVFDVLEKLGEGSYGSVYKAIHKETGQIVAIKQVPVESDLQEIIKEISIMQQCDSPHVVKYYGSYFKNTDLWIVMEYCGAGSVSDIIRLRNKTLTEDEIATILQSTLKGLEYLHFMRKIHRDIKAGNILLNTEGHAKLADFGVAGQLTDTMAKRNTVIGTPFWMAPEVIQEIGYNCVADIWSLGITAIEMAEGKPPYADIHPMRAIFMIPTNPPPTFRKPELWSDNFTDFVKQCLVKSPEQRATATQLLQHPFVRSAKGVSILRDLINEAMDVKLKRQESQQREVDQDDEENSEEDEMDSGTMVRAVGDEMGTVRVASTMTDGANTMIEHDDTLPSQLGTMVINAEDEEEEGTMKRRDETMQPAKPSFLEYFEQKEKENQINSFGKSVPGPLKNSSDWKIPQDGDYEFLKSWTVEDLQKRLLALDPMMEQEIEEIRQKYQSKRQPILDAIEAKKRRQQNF

Pyrroline-5-carboxylate reductase 2 (Homo sapiens), sequence (Q96C36 whole entry): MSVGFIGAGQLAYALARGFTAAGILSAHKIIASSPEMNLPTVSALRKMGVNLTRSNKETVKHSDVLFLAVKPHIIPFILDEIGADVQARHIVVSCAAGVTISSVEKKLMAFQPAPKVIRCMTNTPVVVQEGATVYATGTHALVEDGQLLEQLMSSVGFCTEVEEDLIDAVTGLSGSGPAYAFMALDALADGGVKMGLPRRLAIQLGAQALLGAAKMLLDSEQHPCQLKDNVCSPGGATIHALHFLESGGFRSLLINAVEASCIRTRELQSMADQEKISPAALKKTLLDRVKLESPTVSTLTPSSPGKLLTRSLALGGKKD
Serine/threonine-protein kinase 36 (Homo sapiens), sequence (Q9NRP7 whole entry, the tested form may be a part): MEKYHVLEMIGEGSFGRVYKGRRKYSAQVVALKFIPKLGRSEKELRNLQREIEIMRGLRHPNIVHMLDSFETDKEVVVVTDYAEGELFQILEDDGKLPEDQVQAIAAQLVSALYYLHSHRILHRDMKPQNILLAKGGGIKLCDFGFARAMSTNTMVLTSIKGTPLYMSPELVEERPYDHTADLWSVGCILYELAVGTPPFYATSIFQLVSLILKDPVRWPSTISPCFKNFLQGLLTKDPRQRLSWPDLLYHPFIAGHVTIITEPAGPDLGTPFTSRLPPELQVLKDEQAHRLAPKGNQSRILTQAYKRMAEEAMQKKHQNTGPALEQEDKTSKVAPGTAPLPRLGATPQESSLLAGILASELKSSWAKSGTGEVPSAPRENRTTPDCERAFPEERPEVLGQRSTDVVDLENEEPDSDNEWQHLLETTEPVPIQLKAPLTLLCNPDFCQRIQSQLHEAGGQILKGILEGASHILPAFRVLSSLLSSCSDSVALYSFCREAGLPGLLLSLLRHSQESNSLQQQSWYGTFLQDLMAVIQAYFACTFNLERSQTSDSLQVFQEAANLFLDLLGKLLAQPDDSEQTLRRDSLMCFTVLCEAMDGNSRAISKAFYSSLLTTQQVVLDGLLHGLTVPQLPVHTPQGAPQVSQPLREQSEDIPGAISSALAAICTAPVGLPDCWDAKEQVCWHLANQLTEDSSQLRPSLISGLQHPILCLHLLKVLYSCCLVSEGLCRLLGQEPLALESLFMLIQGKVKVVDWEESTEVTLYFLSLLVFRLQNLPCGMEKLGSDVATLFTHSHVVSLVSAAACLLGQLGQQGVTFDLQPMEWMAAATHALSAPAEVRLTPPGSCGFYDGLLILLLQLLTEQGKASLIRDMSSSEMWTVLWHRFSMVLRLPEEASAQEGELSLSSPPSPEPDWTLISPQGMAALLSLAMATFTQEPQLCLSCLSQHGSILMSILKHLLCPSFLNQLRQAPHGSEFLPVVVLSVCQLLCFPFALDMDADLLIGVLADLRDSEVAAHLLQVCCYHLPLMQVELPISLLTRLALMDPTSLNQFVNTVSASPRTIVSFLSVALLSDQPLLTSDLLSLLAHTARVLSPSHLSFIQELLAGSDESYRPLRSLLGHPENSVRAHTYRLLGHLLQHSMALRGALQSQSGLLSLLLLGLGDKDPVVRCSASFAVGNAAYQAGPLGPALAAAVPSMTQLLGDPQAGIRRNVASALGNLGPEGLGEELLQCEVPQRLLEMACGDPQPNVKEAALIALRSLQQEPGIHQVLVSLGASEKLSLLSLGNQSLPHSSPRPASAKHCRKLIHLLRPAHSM
Spermidine synthase (Homo sapiens), sequence (P19623 whole entry): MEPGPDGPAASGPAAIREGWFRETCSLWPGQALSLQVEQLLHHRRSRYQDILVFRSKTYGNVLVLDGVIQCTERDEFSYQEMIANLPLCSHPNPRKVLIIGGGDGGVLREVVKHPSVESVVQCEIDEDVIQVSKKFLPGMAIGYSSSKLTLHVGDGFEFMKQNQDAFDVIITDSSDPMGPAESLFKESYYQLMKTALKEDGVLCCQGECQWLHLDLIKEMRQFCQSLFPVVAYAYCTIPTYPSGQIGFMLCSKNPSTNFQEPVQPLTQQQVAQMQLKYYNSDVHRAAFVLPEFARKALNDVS
Importin-5 (Homo sapiens), sequence (O00410 whole entry): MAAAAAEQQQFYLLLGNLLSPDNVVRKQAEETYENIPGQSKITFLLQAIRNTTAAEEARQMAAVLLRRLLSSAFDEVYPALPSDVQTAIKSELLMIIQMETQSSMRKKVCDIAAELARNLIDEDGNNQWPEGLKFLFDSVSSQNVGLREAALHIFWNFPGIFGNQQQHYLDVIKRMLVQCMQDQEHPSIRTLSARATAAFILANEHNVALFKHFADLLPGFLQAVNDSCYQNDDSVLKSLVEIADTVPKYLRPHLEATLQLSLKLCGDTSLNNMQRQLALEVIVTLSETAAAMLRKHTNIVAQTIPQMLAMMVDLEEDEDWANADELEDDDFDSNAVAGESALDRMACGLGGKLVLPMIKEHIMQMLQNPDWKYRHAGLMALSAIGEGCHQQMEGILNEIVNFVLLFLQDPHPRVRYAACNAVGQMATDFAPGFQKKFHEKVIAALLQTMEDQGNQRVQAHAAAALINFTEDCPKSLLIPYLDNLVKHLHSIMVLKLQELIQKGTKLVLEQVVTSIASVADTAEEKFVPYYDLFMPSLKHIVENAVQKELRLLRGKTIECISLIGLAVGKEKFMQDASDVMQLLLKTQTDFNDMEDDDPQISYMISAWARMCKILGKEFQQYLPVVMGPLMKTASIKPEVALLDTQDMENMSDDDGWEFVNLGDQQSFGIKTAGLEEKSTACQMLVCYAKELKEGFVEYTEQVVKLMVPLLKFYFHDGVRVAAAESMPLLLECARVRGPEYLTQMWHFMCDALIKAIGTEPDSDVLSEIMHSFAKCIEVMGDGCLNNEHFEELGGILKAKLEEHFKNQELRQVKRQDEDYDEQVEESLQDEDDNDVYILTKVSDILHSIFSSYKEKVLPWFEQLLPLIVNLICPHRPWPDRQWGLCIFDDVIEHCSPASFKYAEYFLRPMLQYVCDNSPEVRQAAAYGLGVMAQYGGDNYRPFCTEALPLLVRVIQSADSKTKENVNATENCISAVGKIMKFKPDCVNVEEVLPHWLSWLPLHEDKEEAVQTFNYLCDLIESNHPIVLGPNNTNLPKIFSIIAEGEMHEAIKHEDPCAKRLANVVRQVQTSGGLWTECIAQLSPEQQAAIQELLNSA
Tubulin alpha-4A chain (Homo sapiens), sequence (P68366 whole entry, looked up): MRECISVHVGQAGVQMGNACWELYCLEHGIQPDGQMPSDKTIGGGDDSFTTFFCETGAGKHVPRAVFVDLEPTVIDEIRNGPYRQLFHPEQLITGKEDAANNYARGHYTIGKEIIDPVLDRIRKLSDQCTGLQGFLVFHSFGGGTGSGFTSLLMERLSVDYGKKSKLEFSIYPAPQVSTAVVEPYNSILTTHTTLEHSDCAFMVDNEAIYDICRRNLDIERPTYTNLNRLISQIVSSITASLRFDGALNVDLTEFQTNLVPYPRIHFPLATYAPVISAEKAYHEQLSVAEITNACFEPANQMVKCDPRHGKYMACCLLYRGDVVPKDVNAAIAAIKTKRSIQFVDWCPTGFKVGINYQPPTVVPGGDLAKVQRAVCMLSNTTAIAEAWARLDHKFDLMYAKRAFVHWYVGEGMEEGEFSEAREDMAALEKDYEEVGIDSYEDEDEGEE
HCLS1-associated protein X-1 (Homo sapiens), sequence (O00165 whole entry): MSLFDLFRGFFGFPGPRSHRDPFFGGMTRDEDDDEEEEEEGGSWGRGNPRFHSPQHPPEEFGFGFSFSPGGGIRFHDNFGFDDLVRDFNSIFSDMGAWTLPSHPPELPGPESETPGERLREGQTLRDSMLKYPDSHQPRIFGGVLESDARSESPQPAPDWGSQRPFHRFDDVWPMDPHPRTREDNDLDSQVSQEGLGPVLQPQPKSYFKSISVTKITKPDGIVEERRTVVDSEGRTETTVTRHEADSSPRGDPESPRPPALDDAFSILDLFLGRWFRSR
Poly(rC)-binding protein 1 (Homo sapiens), sequence (Q15365 whole entry): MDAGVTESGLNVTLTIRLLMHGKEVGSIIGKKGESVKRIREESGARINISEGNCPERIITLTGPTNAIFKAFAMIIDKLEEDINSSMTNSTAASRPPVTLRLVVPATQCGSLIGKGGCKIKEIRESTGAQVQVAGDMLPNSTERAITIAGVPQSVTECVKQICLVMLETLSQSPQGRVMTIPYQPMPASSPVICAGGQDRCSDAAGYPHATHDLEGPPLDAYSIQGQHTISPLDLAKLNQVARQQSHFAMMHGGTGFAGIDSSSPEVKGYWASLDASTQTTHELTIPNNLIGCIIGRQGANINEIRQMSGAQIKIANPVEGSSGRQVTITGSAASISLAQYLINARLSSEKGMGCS
StAR-related lipid transfer protein 7, mitochondrial (Homo sapiens), sequence (Q9NQZ5 whole entry): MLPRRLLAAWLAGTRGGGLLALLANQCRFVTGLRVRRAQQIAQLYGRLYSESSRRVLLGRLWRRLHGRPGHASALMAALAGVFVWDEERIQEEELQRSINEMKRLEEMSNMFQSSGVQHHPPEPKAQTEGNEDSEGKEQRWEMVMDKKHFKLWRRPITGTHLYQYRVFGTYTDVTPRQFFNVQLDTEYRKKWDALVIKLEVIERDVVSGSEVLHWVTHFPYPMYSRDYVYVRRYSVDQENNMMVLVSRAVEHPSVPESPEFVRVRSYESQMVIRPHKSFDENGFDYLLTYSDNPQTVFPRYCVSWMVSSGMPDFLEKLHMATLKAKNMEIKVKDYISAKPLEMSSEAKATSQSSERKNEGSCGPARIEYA
Aldehyde dehydrogenase family 3 member A2 (Homo sapiens), sequence (P51648 whole entry): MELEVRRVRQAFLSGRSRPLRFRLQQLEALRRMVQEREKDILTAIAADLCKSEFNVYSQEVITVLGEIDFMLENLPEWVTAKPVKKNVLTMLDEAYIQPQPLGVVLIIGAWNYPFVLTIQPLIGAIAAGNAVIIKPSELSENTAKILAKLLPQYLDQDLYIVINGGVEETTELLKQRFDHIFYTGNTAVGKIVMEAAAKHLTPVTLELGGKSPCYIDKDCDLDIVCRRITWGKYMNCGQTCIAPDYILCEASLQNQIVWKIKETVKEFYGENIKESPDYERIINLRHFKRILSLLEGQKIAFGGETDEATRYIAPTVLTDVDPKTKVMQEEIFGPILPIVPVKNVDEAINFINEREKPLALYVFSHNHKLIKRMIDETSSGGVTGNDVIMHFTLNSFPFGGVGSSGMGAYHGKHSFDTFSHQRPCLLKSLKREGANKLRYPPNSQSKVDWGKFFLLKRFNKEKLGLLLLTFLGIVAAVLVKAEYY

COc1cc(O)c2c(c1)/C=C/C[C@H](O)[C@H](O)C(=O)/C=C\C[C@H](C)OC2=O
Activity [1]: 7.1%
Activity [2]: 2.2%

C=CC(=O)Nc1ccccc1Oc1nc(Nc2cnn(CCOC)c2)ncc1Cl
inhibition [3]: -7.4%

C=CC(=O)Nc1ccccc1Nc1nc(Nc2ccc(N3CCN(C)CC3)cc2)ncc1Cl
inhibition [4]: 2.6%

C=CC(=O)Nc1ccccc1Nc1nc(Nc2ccc(N3CCN(CCOCCOCCOCCNC(=O)CCCC[C@@H]4SC[C@@H]5NC(=O)N[C@@H]54)CC3)cc2)ncc1Cl
Activity [5]: Active
Activity [6]: Active
Activity [7]: Active
Activity [8]: Active
Activity [9]: Active
Activity [10]: Active
Activity [11]: Active
Activity [12]: Active
Activity [13]: Active
Activity [14]: Active
Activity [15]: Active
Activity [16]: Active
Activity [17]: Active
Activity [18]: Active
Activity [19]: Active
Activity [20]: Active
Activity [21]: Active
